Measurements from ChEMBL document CHEMBL1158358, “Synthesis, antimicrobial and cytotoxic activities of some 5-arylidene-4-thioxo-thiazolidine-2-ones” (Eur J Med Chem, 2009).
≈ marks a conversion by molar mass, not a printed value.

How the values were obtained:
Type in all cases: functional
[1] = system: Staphylococcus aureus; assay: Antimicrobial activity against Staphylococcus aureus UFPEDA 01 after 20 hrs by twofold serial dilution technique; details: UFPEDA 01, 20 h
Outline: (§1)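 Twofold serial dilution MIC in agar plates against Gram-positive strains and multidrug-resistant clinical isolates. Inoculum applied was 10⁵ CFU/plate. Plates with culture medium plus DMSO served as negative control. MIC was read after incubation at 35 °C for 20 h.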

[2] = system: Bacillus subtilis; assay: Antimicrobial activity against Bacillus subtilis UFPEDA 16 after 20 hrs by twofold serial dilution technique; details: UFPEDA 16, 20 h
Outline: (§2)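 MIC was determined by twofold serial dilution. Bacteria were tested in plates at 10⁵ CFU/plate and read after 20 h. C. albicans was tested in tubes at 10³ CFU/tube and read after 48 h. All incubations were at 35 °C. Medium plus DMSO served as the negative control.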

[3] = system: Micrococcus luteus; assay: Antimicrobial activity against Micrococcus luteus UFPEDA 06 after 20 hrs by twofold serial dilution technique; details: UFPEDA 06, 20 h; outline: as §2
[4] = system: Enterococcus faecalis; assay: Antimicrobial activity against Enterococcus faecalis UFPEDA 138 after 20 hrs by twofold serial dilution technique; details: UFPEDA 138, 20 h; outline: as §2
[5] = system: Mycolicibacterium smegmatis; assay: Antimicrobial activity against Mycobacterium smegmatis UFPEDA 71 after 20 hrs by twofold serial dilution technique; details: UFPEDA 71, 20 h; outline: as §2
[6] = system: Candida albicans; assay: Antimicrobial activity against Candida albicans UFPEDA 1007 after 48 hrs by twofold serial dilution technique; details: UFPEDA 1007, 48 h; outline: as §2
[7] = system: Staphylococcus aureus; assay: Antimicrobial activity against multidrug-resistant Staphylococcus aureus H.C. 20981 isolate after 20 hrs by twofold serial dilution technique; details: H.C. 20981, 20 h; outline: as §1
[8] = system: Staphylococcus aureus; assay: Antimicrobial activity against multidrug-resistant Staphylococcus aureus H.C. 21141 isolate after 20 hrs by twofold serial dilution technique; details: H.C. 21141, 20 h; outline: as §1
[9] = system: Staphylococcus aureus; assay: Antimicrobial activity against multidrug-resistant Staphylococcus aureus H.C. 21036 isolate after 20 hrs by twofold serial dilution technique; details: H.C. 21036, 20 h; outline: as §1
[10] = system: Staphylococcus aureus; assay: Antimicrobial activity against multidrug-resistant Staphylococcus aureus H.C. 20489 isolate after 20 hrs by twofold serial dilution technique; details: H.C. 20489, 20 h; outline: as §1
[11] = system: Staphylococcus aureus; assay: Antimicrobial activity against multidrug-resistant Staphylococcus aureus H.C. 20794 isolate after 20 hrs by twofold serial dilution technique; details: H.C. 20794, 20 h; outline: as §1
[12] = system: Staphylococcus aureus; assay: Antimicrobial activity against multidrug-resistant Staphylococcus aureus H.C. 20905 isolate after 20 hrs by twofold serial dilution technique; details: H.C. 20905, 20 h; outline: as §1
[13] = system: Enterococcus faecalis; assay: Antimicrobial activity against multidrug-resistant Enterococcus faecalis H.C. 21752 isolate after 20 hrs by twofold serial dilution technique; details: H.C. 21752, 20 h; outline: as §1
[14] = system: Enterococcus faecalis; assay: Antimicrobial activity against multidrug-resistant Enterococcus faecalis H.C. 21944 isolate after 20 hrs by twofold serial dilution technique; details: H.C. 21944, 20 h; outline: as §1
[15] = system: Enterococcus faecalis; assay: Antimicrobial activity against multidrug-resistant Enterococcus faecalis H.C. 24708 isolate after 20 hrs by twofold serial dilution technique; details: H.C. 24708, 20 h; outline: as §1
[16] = system: Enterococcus faecalis; assay: Antimicrobial activity against multidrug-resistant Enterococcus faecalis H.C. 24962 isolate after 20 hrs by twofold serial dilution technique; details: H.C. 24962, 20 h; outline: as §1
[17] = system: Staphylococcus; assay: Antimicrobial activity against coagulase-negative Staphylococcus H.A.M. 278 isolate after 20 hrs by twofold serial dilution technique; details: H.A.M. 278, 20 h; outline: as §2
[18] = system: Staphylococcus; assay: Antimicrobial activity against coagulase-negative Staphylococcus H.A.M. 338 isolate after 20 hrs by twofold serial dilution technique; details: H.A.M. 338, 20 h; outline: as §2
[19] = system: NCI-H292; assay: Cytotoxicity against human NCI-H292 cells at 10 ug/mL after 72 hrs by MTT assay; details: NCI-H292, 72 h, read-out: GI
Outline: (§3)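 MTT antiproliferative assay. Cells were diluted to 10⁵ cells/mL in 96-well plates and preincubated for 24 h at 37 °C in humid 5% CO₂. Compounds or vincristine (reference) were then added. Formazan was dissolved and OD read at 540 nm, compared with medium-only control cells. Run in triplicate.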

[20] = system: NCI-H292; assay: Cytotoxicity against human NCI-H292 cells at 5 ug/mL after 72 hrs by MTT assay; details: NCI-H292, 72 h, read-out: GI; outline: as §3
[21] = system: NCI-H292; assay: Cytotoxicity against human NCI-H292 cells at 2.5 ug/mL after 72 hrs by MTT assay; details: NCI-H292, 72 h, read-out: GI; outline: as §3
[22] = system: NCI-H292; assay: Cytotoxicity against human NCI-H292 cells at 1.25 ug/mL after 72 hrs by MTT assay; details: NCI-H292, 72 h, read-out: GI; outline: as §3
[23] = system: HEp-2; assay: Cytotoxicity against human Hep2 cells at 10 ug/mL after 72 hrs by MTT assay; details: HEp-2, 72 h, read-out: GI; outline: as §3
[24] = system: HEp-2; assay: Cytotoxicity against human Hep2 cells at 5 ug/mL after 72 hrs by MTT assay; details: HEp-2, 72 h, read-out: GI; outline: as §3
[25] = system: HEp-2; assay: Cytotoxicity against human Hep2 cells at 2.5 ug/mL after 72 hrs by MTT assay; details: HEp-2, 72 h, read-out: GI; outline: as §3
[26] = system: HEp-2; assay: Cytotoxicity against human Hep2 cells at 1.25 ug/mL after 72 hrs by MTT assay; details: HEp-2, 72 h, read-out: GI; outline: as §3
[27] = system: Serratia marcescens; assay: Antimicrobial activity against Serratia marcescens UFPEDA 398 at 300 ug/disk after 24 hrs by disk diffusion method; details: UFPEDA 398, 24 h, read-out: IZ
Outline: (§4)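 Preliminary screen by disk diffusion. Paper disks (6 mm) holding 300 µg of compound were placed on agar plates inoculated with a standardized microbial suspension. DMSO-only disks served as negative controls. A mean inhibition zone below 7 mm was scored as no sensitivity. Values are means, n = 3.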

[28] = system: Escherichia coli; assay: Antimicrobial activity against Escherichia coli UFPEDA 224 at 300 ug/disk after 24 hrs by disk diffusion method; details: UFPEDA 224, 24 h, read-out: IZ; outline: as §4
[29] = system: Staphylococcus aureus; assay: Antimicrobial activity against Staphylococcus aureus UFPEDA 01 at 300 ug/disk after 24 hrs by disk diffusion method; details: UFPEDA 01, 24 h, read-out: IZ; outline: as §4
[30] = system: Bacillus subtilis; assay: Antimicrobial activity against Bacillus subtilis UFPEDA 16 at 300 ug/disk after 24 hrs by disk diffusion method; details: UFPEDA 16, 24 h, read-out: IZ; outline: as §4
[31] = system: Micrococcus luteus; assay: Antimicrobial activity against Micrococcus luteus UFPEDA 06 at 300 ug/disk after 24 hrs by disk diffusion method; details: UFPEDA 06, 24 h, read-out: IZ; outline: as §4
[32] = system: Enterococcus faecalis; assay: Antimicrobial activity against Enterococcus faecalis UFPEDA 138 at 300 ug/disk after 24 hrs by disk diffusion method; details: UFPEDA 138, 24 h, read-out: IZ; outline: as §4
[33] = system: Pseudomonas aeruginosa; assay: Antimicrobial activity against Pseudomonas aeruginosa UFPEDA 39 at 300 ug/disk after 24 hrs by disk diffusion method; details: UFPEDA 39, 24 h, read-out: IZ; outline: as §4
[34] = system: Mycolicibacterium smegmatis; assay: Antimicrobial activity against Mycobacterium smegmatis UFPEDA 71 at 300 ug/disk after 24 hrs by disk diffusion method; details: UFPEDA 71, 24 h, read-out: IZ; outline: as §4
[35] = system: Candida albicans; assay: Antimicrobial activity against Candida albicans UFPEDA 1007 at 300 ug/disk after 48 hrs by disk diffusion method; details: UFPEDA 1007, 48 h, read-out: IZ; outline: as §4

In the case of `O=C1NC(=S)/C(=C/c2ccccc2Br)S1`, the MIC [1] is reported as 4 µg/mL (≈ 13.3 µM), the MIC [2] is reported as 8 µg/mL (≈ 26.6 µM) and the MIC [3] is reported as 16 µg/mL (≈ 53.3 µM). It also gave an MIC [4] of 32 µg/mL (≈ 107 µM), an MIC [5] of 32 µg/mL (≈ 107 µM) and an MIC [6] of 32 µg/mL (≈ 107 µM). For the same compound, the MIC [7] was 4 µg/mL (≈ 13.3 µM), the MIC [8] was 16 µg/mL (≈ 53.3 µM) and the MIC [9] was 4 µg/mL (≈ 13.3 µM). It also gave an MIC [10] of 4 µg/mL (≈ 13.3 µM), an MIC [11] of 4 µg/mL (≈ 13.3 µM) and an MIC [12] of 4 µg/mL (≈ 13.3 µM). For the same compound, the MIC [13] was 8 µg/mL (≈ 26.6 µM), the MIC [14] was 16 µg/mL (≈ 53.3 µM) and the MIC [15] was 16 µg/mL (≈ 53.3 µM). For the same compound, the MIC [16] was 16 µg/mL (≈ 53.3 µM), the MIC [17] was 2 µg/mL (≈ 6.66 µM) and the MIC [18] was 16 µg/mL (≈ 53.3 µM). For the same compound, the inhibition of growth at 10 µg/mL [19] was 36.9%, the inhibition of growth at 5 µg/mL [20] was 22.9% and the inhibition of growth at 2.5 µg/mL [21] was 16.2%. The inhibition of growth at 1.25 µg/mL [22] was 13.3%, the inhibition of growth at 10 µg/mL [23] was 21.2% and the inhibition of growth at 5 µg/mL [24] was 16.2%. It also gave an inhibition of growth at 2.5 µg/mL [25] of 10.3%, an inhibition of growth at 1.25 µg/mL [26] of 3.14% and a zone of inhibition at 300 µg/disc [27] of under 7 mm. For the same compound, the zone of inhibition at 300 µg/disc [28] was under 7 mm, the zone of inhibition at 300 µg/disc [29] was 25 mm and the zone of inhibition at 300 µg/disc [30] was 19 mm. The zone of inhibition at 300 µg/disc [31] was 18 mm, the zone of inhibition at 300 µg/disc [32] was 19 mm and the zone of inhibition at 300 µg/disc [33] was under 7 mm. The zone of inhibition at 300 µg/disc [34] was 21 mm and the zone of inhibition at 300 µg/disc [35] was 13 mm.
Work on `O=C1NC(=S)/C(=C/c2cccc(F)c2)S1` yielded an MIC [1] of 4 µg/mL (≈ 16.7 µM), an MIC [2] of 16 µg/mL (≈ 66.9 µM) and an MIC [3] of 16 µg/mL (≈ 66.9 µM). It also gave an MIC [4] of 32 µg/mL (≈ 134 µM), an MIC [5] of 32 µg/mL (≈ 134 µM) and an MIC [6] of 64 µg/mL (≈ 267 µM). It also gave an MIC [7] of 2 µg/mL (≈ 8.36 µM), an MIC [8] of 16 µg/mL (≈ 66.9 µM) and an MIC [9] of 2 µg/mL (≈ 8.36 µM). For the same compound, the MIC [10] was 2 µg/mL (≈ 8.36 µM), the MIC [11] was 2 µg/mL (≈ 8.36 µM) and the MIC [12] was 2 µg/mL (≈ 8.36 µM). The MIC [13] was 16 µg/mL (≈ 66.9 µM), the MIC [14] was 8 µg/mL (≈ 33.4 µM) and the MIC [15] was 8 µg/mL (≈ 33.4 µM). It also gave an MIC [16] of 8 µg/mL (≈ 33.4 µM), an MIC [17] of 16 µg/mL (≈ 66.9 µM) and an MIC [18] of 16 µg/mL (≈ 66.9 µM). For the same compound, the inhibition of growth at 10 µg/mL [19] was 26.8%, the inhibition of growth at 5 µg/mL [20] was 13.1% and the inhibition of growth at 2.5 µg/mL [21] was 3.43%. The inhibition of growth at 1.25 µg/mL [22] was 2.1%, the inhibition of growth at 10 µg/mL [23] was 20.9% and the inhibition of growth at 5 µg/mL [24] was 19.8%. The inhibition of growth at 2.5 µg/mL [25] was 7.03%, the inhibition of growth at 1.25 µg/mL [26] was 0.84% and the zone of inhibition at 300 µg/disc [27] was under 7 mm. It also gave a zone of inhibition at 300 µg/disc [28] of under 7 mm, a zone of inhibition at 300 µg/disc [29] of 28 mm and a zone of inhibition at 300 µg/disc [30] of 20 mm. For the same compound, the zone of inhibition at 300 µg/disc [31] was 27 mm, the zone of inhibition at 300 µg/disc [32] was 22 mm and the zone of inhibition at 300 µg/disc [33] was under 7 mm. It also gave a zone of inhibition at 300 µg/disc [34] of 20 mm and a zone of inhibition at 300 µg/disc [35] of 16 mm.
